# Columns and labels:
# Assay type in all cases: functional
# [1] = system: Escherichia coli; assay: Antibacterial activity against Escherichia coli 10-1 after 18 hrs by two fold serial dilution method; conditions: 10-1, 18 h
# Summary of the method: (§1)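 Agar two-fold serial dilution in melted Mueller-Hinton agar, final concentrations 128 down to 0.008 μg/mL. Plates inoculated with 10⁴ cfu and incubated at 35 °C for 18 h. MIC taken as the lowest concentration giving no visible growth on the plate.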
# [2] = system: Escherichia coli; assay: Antibacterial activity against Escherichia coli 10-2 after 18 hrs by two fold serial dilution method; conditions: 10-2, 18 h; summary of the method: as §1
# [3] = system: Escherichia coli; assay: Antibacterial activity against Escherichia coli 10-3 after 18 hrs by two fold serial dilution method; conditions: 10-3, 18 h; summary of the method: as §1
# [4] = system: Klebsiella pneumoniae; assay: Antibacterial activity against Klebsiella pneumoniae 09-2 after 18 hrs by two fold serial dilution method; conditions: 09-2, 18 h; summary of the method: as §1
# [5] = system: Klebsiella pneumoniae; assay: Antibacterial activity against Klebsiella pneumoniae 10-1 after 18 hrs by two fold serial dilution method; conditions: 10-1, 18 h; summary of the method: as §1
# [6] = system: Klebsiella pneumoniae; assay: Antibacterial activity against Klebsiella pneumoniae 10-3 after 18 hrs by two fold serial dilution method; conditions: 10-3, 18 h; summary of the method: as §1
# [7] = system: Pseudomonas aeruginosa; assay: Antibacterial activity against Pseudomonas aeruginosa ATCC 27853 after 18 hrs by two fold serial dilution method; conditions: ATCC 27853, 18 h; summary of the method: as §1
# [8] = system: Pseudomonas aeruginosa; assay: Antibacterial activity against Pseudomonas aeruginosa 10-1 after 18 hrs by two fold serial dilution method; conditions: 10-1, 18 h; summary of the method: as §1
# [9] = system: Pseudomonas aeruginosa; assay: Antibacterial activity against Pseudomonas aeruginosa 10-2 after 18 hrs by two fold serial dilution method; conditions: 10-2, 18 h; summary of the method: as §1
# [10] = system: Pseudomonas aeruginosa; assay: Antibacterial activity against Pseudomonas aeruginosa 10-3 after 18 hrs by two fold serial dilution method; conditions: 10-3, 18 h; summary of the method: as §1
# [11] = system: Enterococcus faecium; assay: Antibacterial activity against Enterococcus faecium 09-1 after 18 hrs by two fold serial dilution method; conditions: 09-1, 18 h; summary of the method: as §1
# [12] = system: Staphylococcus aureus; assay: Antibacterial activity against Staphylococcus aureus ATCC 25923 after 18 hrs by two fold serial dilution method; conditions: ATCC 25923, 18 h; summary of the method: as §1
# [13] = system: Staphylococcus aureus; assay: Antibacterial activity against methicillin-resistant Staphylococcus aureus 10-1 after 18 hrs by two fold serial dilution method; conditions: 10-1, 18 h
# Summary of the method: (§2)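 Agar two-fold serial dilution in melted Mueller-Hinton agar, 128 to 0.008 μg/mL. Plates inoculated with 10⁴ cfu, incubated 35 °C for 18 h. MIC taken as lowest concentration giving no visible growth on the plate.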
# [14] = system: Staphylococcus aureus; assay: Antibacterial activity against methicillin-resistant Staphylococcus aureus 10-2 after 18 hrs by two fold serial dilution method; conditions: 10-2, 18 h; summary of the method: as §2
# [15] = system: Staphylococcus aureus; assay: Antibacterial activity against methicillin-resistant Staphylococcus aureus 10-3 after 18 hrs by two fold serial dilution method; conditions: 10-3, 18 h; summary of the method: as §2
# [16] = system: Staphylococcus aureus; assay: Antibacterial activity against methicillin-resistant Staphylococcus aureus 10-4 after 18 hrs by two fold serial dilution method; conditions: 10-4, 18 h; summary of the method: as §2
# [17] = system: Staphylococcus aureus; assay: Antibacterial activity against methicillin-sensitive Staphylococcus aureus 10-1 after 18 hrs by two fold serial dilution method; conditions: 10-1, 18 h; summary of the method: as §1
# [18] = system: Staphylococcus aureus; assay: Antibacterial activity against methicillin-sensitive Staphylococcus aureus 10-2 after 18 hrs by two fold serial dilution method; conditions: 10-2, 18 h; summary of the method: as §1
# [19] = system: Staphylococcus aureus; assay: Antibacterial activity against methicillin-sensitive Staphylococcus aureus 10-3 after 18 hrs by two fold serial dilution method; conditions: 10-3, 18 h; summary of the method: as §1
# [20] = system: Staphylococcus aureus; assay: Antibacterial activity against methicillin-sensitive Staphylococcus aureus 10-4 after 18 hrs by two fold serial dilution method; conditions: 10-4, 18 h; summary of the method: as §1
# [21] = system: Staphylococcus aureus; assay: Antibacterial activity against methicillin-sensitive Staphylococcus aureus 10-5 after 18 hrs by two fold serial dilution method; conditions: 10-5, 18 h; summary of the method: as §1
# [22] = system: Staphylococcus aureus; assay: Antibacterial activity against methicillin-sensitive Staphylococcus aureus 10-6 after 18 hrs by two fold serial dilution method; conditions: 10-6, 18 h; summary of the method: as §1
# [23] = system: Staphylococcus epidermidis; assay: Antibacterial activity against methicillin-resistant Staphylococcus epidermidis 10-1 after 18 hrs by two fold serial dilution method; conditions: 10-1, 18 h; summary of the method: as §2
# [24] = system: Staphylococcus epidermidis; assay: Antibacterial activity against methicillin-resistant Staphylococcus epidermidis 10-2 after 18 hrs by two fold serial dilution method; conditions: 10-2, 18 h; summary of the method: as §2
# [25] = system: Staphylococcus epidermidis; assay: Antibacterial activity against methicillin-sensitive Staphylococcus epidermidis 10-1 after 18 hrs by two fold serial dilution method; conditions: 10-1, 18 h; summary of the method: as §1
# [26] = system: Staphylococcus epidermidis; assay: Antibacterial activity against methicillin-sensitive Staphylococcus epidermidis 10-2 after 18 hrs by two fold serial dilution method; conditions: 10-2, 18 h; summary of the method: as §1
# [27] = system: Streptococcus pneumoniae; assay: Antibacterial activity against Streptococcus pneumoniae 10-1 after 18 hrs by two fold serial dilution method; conditions: 10-1, 18 h; summary of the method: as §1
# [28] = system: Enterococcus faecium; assay: Antibacterial activity against Enterococcus faecium 09-2 after 18 hrs by two fold serial dilution method; conditions: 09-2, 18 h; summary of the method: as §1
# [29] = system: Enterococcus faecium; assay: Antibacterial activity against Enterococcus faecium 09-3 after 18 hrs by two fold serial dilution method; conditions: 09-3, 18 h; summary of the method: as §1
# [30] = system: Enterococcus faecium; assay: Antibacterial activity against Enterococcus faecium 09-4 after 18 hrs by two fold serial dilution method; conditions: 09-4, 18 h; summary of the method: as §1
# [31] = system: Enterococcus faecium; assay: Antibacterial activity against Enterococcus faecium 09-5 after 18 hrs by two fold serial dilution method; conditions: 09-5, 18 h; summary of the method: as §1
# [32] = system: Enterococcus faecium; assay: Antibacterial activity against Enterococcus faecium 09-6 after 18 hrs by two fold serial dilution method; conditions: 09-6, 18 h; summary of the method: as §1
# [33] = system: Enterococcus faecalis; assay: Antibacterial activity against Enterococcus faecalis 09-1 after 18 hrs by two fold serial dilution method; conditions: 09-1, 18 h; summary of the method: as §1
# [34] = system: Enterococcus faecalis; assay: Antibacterial activity against Enterococcus faecalis 09-2 after 18 hrs by two fold serial dilution method; conditions: 09-2, 18 h; summary of the method: as §1
# [35] = system: Escherichia coli; assay: Antibacterial activity against Escherichia coli ATCC 25922 after 18 hrs by two fold serial dilution method; conditions: ATCC 25922, 18 h; summary of the method: as §1
# [36] = system: Escherichia coli; assay: Antibacterial activity against Escherichia coli 09-1 after 18 hrs by two fold serial dilution method; conditions: 09-1, 18 h; summary of the method: as §1
# [37] = system: Escherichia coli; assay: Antibacterial activity against Escherichia coli 09-2 after 18 hrs by two fold serial dilution method; conditions: 09-2, 18 h; summary of the method: as §1
# [38] = system: Escherichia coli; assay: Antibacterial activity against Escherichia coli 09-3 after 18 hrs by two fold serial dilution method; conditions: 09-3, 18 h; summary of the method: as §1
compound,measurement,setting,value
NCC1CN(c2nc3c(cc2F)c(=O)c(C(=O)O)cn3-c2ccc(F)cc2F)C/C1=N\OCF (racemic),MIC,[1],128 µg/mL
same,MIC,[2],4 µg/mL
same,MIC,[3],32 µg/mL
same,MIC,[4],> 128 µg/mL
same,MIC,[5],0.5 µg/mL
same,MIC,[6],4 µg/mL
same,MIC,[7],16 µg/mL
same,MIC,[8],4 µg/mL
same,MIC,[9],> 128 µg/mL
same,MIC,[10],32 µg/mL
same,MIC,[11],64 µg/mL
same,MIC,[12],0.25 µg/mL
same,MIC,[13],64 µg/mL
same,MIC,[14],16 µg/mL
same,MIC,[15],64 µg/mL
same,MIC,[16],64 µg/mL
same,MIC,[17],0.06 µg/mL
same,MIC,[18],4 µg/mL
same,MIC,[19],0.125 µg/mL
same,MIC,[20],0.125 µg/mL
same,MIC,[21],0.125 µg/mL
same,MIC,[22],0.125 µg/mL
same,MIC,[23],4 µg/mL
same,MIC,[24],8 µg/mL
same,MIC,[25],32 µg/mL
same,MIC,[26],32 µg/mL
same,MIC,[27],0.125 µg/mL
same,MIC,[28],64 µg/mL
same,MIC,[29],32 µg/mL
same,MIC,[30],0.5 µg/mL
same,MIC,[31],64 µg/mL
same,MIC,[32],0.5 µg/mL
same,MIC,[33],32 µg/mL
same,MIC,[34],32 µg/mL
same,MIC,[35],0.125 µg/mL
same,MIC,[36],128 µg/mL
same,MIC,[37],> 128 µg/mL
same,MIC,[38],> 128 µg/mL

# From ChEMBL document CHEMBL1926550, “Synthesis and antibacterial activity of naphthyridone derivatives containing mono/difluoro-methyloxime pyrrolidine scaffolds” (2012)
